Active and inactive are the calls of the source. The rule behind the calls is not given here.
Legend:
[1] = tested on: MV4-11; assay: Induction of apoptosis in human MV4-11 cells harboring FLT3-ITD mutant assessed viable cells at 0.03 uM after 72 hrs by AnnexinV-FITC/Propidium iodide staining based flow cytometric analysis (reference value: 90.5 %); type: functional
[2] = tested on: MV4-11; assay: Induction of apoptosis in human MV4-11 cells harboring FLT3-ITD mutant assessed as increase in early apoptotic cells after 72 hrs by AnnexinV-FITC/Propidium iodide staining based flow cytometric analysis; type: functional, cell-based; conditions: dose 0.03-0.15 µM
[3] = tested on: MV4-11; assay: Induction of apoptosis in human MV4-11 cells harboring FLT3-ITD mutant assessed viable cells at 0.03 uM after 48 hrs by AnnexinV-FITC/Propidium iodide staining based flow cytometric analysis (reference value: 86.15 %); type: functional
[4] = tested on: MV4-11; assay: Induction of apoptosis in human MV4-11 cells harboring FLT3-ITD mutant assessed necrotic cells at 0.03 uM after 48 hrs by AnnexinV-FITC/Propidium iodide staining based flow cytometric analysis (reference value: 0.45 %); type: functional
[5] = tested on: MV4-11; assay: Induction of apoptosis in human MV4-11 cells harboring FLT3-ITD mutant assessed viable cells at […] after 48 hrs by AnnexinV-FITC/Propidium iodide staining based flow cytometric analysis (reference value: 86.15 %); type: functional; conditions: dose 0.15 µM
[6] = tested on: MV4-11; assay: Induction of apoptosis in human MV4-11 cells harboring FLT3-ITD mutant assessed early apoptotic cells at […] after 48 hrs by AnnexinV-FITC/Propidium iodide staining based flow cytometric analysis (reference value: 11.84 %); type: functional; conditions: dose 0.15 µM
[7] = tested on: MV4-11; assay: Induction of apoptosis in human MV4-11 cells harboring FLT3-ITD mutant assessed late apoptotic cells at […] after 48 hrs by AnnexinV-FITC/Propidium iodide staining based flow cytometric analysis (reference value: 1.56 %); type: functional; conditions: dose 0.15 µM
[8] = tested on: MV4-11; assay: Induction of apoptosis in human MV4-11 cells harboring FLT3-ITD mutant assessed necrotic cells at […] after 48 hrs by AnnexinV-FITC/Propidium iodide staining based flow cytometric analysis (reference value: 0.45 %); type: functional; conditions: dose 0.15 µM
[9] = tested on: MV4-11; assay: Induction of apoptosis in human MV4-11 cells harboring FLT3-ITD mutant assessed viable cells at […] after 72 hrs by AnnexinV-FITC/Propidium iodide staining based flow cytometric analysis (reference value: 90.5 %); type: functional; conditions: dose 0.15 µM
[10] = tested on: MV4-11; assay: Induction of apoptosis in human MV4-11 cells harboring FLT3-ITD mutant assessed early apoptotic cells at […] after 72 hrs by AnnexinV-FITC/Propidium iodide staining based flow cytometric analysis (reference value: 7.34 %); type: functional; conditions: dose 0.15 µM
[11] = tested on: MV4-11; assay: Induction of apoptosis in human MV4-11 cells harboring FLT3-ITD mutant assessed late apoptotic cells at […] after 72 hrs by AnnexinV-FITC/Propidium iodide staining based flow cytometric analysis (reference value: 1.48 %); type: functional; conditions: dose 0.15 µM
[12] = tested on: MOLM-13; assay: Induction of cell cycle arrest in human MOLM-13 cells harboring FLT3-ITD mutant assessed decrease in cell accumulation at S phase after 24 hrs by Propidium iodide staining based flow cytometric analysis; type: functional
In short: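 Cells then fixed in ice-cold 70% ethanol, stained with 20 ng/ml propidium iodide, and cell-cycle phases measured by flow cytometry.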

[13] = tested on: RS4-11; assay: Antiproliferative activity against human RS4-11 cells assessed as reduction in cell viability incubated for 48 hr by CellTiter-Glo assay; type: functional, cell-based; conditions: RS4-11, 48 h
[14] = Antiproliferative activity against relapsed human derived M3 Fab type Acute myeloid leukemic cells assessed as reduction in cell viability incubated for 48 hr by CellTiter-Glo assay; type: functional, cell-based; conditions: Leukemia cell
In short: (§1)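 Primary AML peripheral blood or bone marrow mononuclear cells thawed and expanded ex vivo; blasts counted between day 10 and 13, characterised by CD123 FACS and FLT3 genotyping. Blasts treated 48 h; proliferation IC50 read by CellTiter-Glo.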

[15] = Antiproliferative activity against human derived M4 Fab type Acute myeloid leukemic cells assessed as reduction in cell viability incubated for 48 hr by CellTiter-Glo assay; type: functional, cell-based; conditions: Leukemia cell; in short: as §1
[16] = Antiproliferative activity against relapsed human derived M5b Fab type Acute myeloid leukemic cells harboring FLT3-ITD mutant assessed as reduction in cell viability incubated for 48 hr by CellTiter-Glo assay; type: functional, cell-based; conditions: Leukemia cell; in short: as §1
[17] = tested on: MV4-11; assay: Antitumor activity against human MV4-11 cells harboring FLT-3 ITD mutant xenografted in BALB/c nude mouse assessed as decrease in phosphorylated STAT5 at Y694 residue at 150 mg/kg, po measured after 2 to 4 hrs by Western blot analysis; type: functional, organism-based; conditions: time 2-4 hrs
In short: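 Mice bearing s.c. MV4-11 xenografts given a single oral dose of 150 mg/kg in methylcellulose/Tween vehicle. Tumours harvested at 2 and 4 h; lysates immunoblotted for phospho-STAT5 with actin as loading control.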

[18] = tested on: MOLM-13; assay: Antitumor activity against human MOLM-13 cells harboring FLT-3 ITD mutant xenografted in BALB/c nude mouse assessed as decrease in phosphorylated FLT3 at Y591 residue at 150 mg/kg, po measured after 3 hrs by Western blot analysis; type: functional, organism-based
In short: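 Mice bearing s.c. MOLM-13 xenografts given a single oral dose of 150 mg/kg. Tumours harvested at 3 h; lysates immunoblotted for phospho-FLT3, -STAT3, -STAT5, -Akt and total actin.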

[19] = tested on: MV4-11; assay: Antitumor activity against human MV4-11 cells harboring FLT-3 ITD mutant xenografted in BALB/c nude mouse assessed as tumor growth inhibition at 25 mg/kg, po administered daily for 21 days relative to control; type: functional; conditions: MV4-11, 504 h, time 21 day, read-out: TGI
In short: (§2)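 Female BALB/c nude mice implanted s.c. in right flank with 1 × 10^7 MV4-11 cells in serum-free medium mixed 1:1 with Matrigel. Randomised on day 11 at mean 146–150 mm3 (n=10/group); oral hydrochloride salt once daily for 21 days in 0.5% methylcellulose/0.1% Tween-80. Doses are free-base equivalents; caliper twice weekly; ANOVA with Dunnett's test.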

[20] = tested on: MV4-11; assay: Antitumor activity against human MV4-11 cells harboring FLT-3 ITD mutant xenografted in BALB/c nude mouse assessed as tumor growth inhibition at 50 mg/kg, po administered daily for 21 days relative to control; type: functional; conditions: MV4-11, 504 h, time 21 day, read-out: TGI; in short: as §2
[21] = tested on: MOLM-13; assay: Antitumor activity against human MOLM-13 cells harboring FLT-3 ITD mutant xenografted in BALB/c nude mouse assessed as tumor growth inhibition at 150 mg/kg, […] relative to control; type: functional; conditions: MOLM-13, 168 h, route po, read-out: TGI

## C1=N/C2=N/c3ccc(OCCN4CCCC4)c(c3)COC/C=C/COCc3cccc(c3)C(=C1)N2 [PACRITINIB]
[1]
  Activity: 72.52%
[2]
  Activity: Dose-Dependent Effect
[3]
  Activity: 68.98%
[4]
  Activity: 0.94%
[5]
  Activity: 35.61%
[6]
  Activity: 39.9%
[7]
  Activity: 20.83%
[8]
  Activity: 4.18%
[9]
  Activity: 20.38%
[10]
  Activity: 58.69%
[11]
  Activity: 15.1%
[12]
  Activity: Dose-Dependent Effect
[13]
  IC50: 930 nM
[14]
  IC50: 210 nM
[15]
  IC50: 840 nM
[16]
  IC50: 250 nM
[17]
  Activity: Active
[18]
  Activity: Active
[19]
  inhibition in vivo at 25 mg/kg: 38%
[20]
  inhibition in vivo at 50 mg/kg: 92%
[21]
  inhibition in vivo at 150 mg/kg: 83%
